PMC5609126 (ACS Chemical Neuroscience, 2017)

Key:
PET imaging in wild-type = format: in vivo; settings: WT mice, PET image-derived brain and blood curves
In short: (§1)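 Male FVB-background wild-type, Mdr1a/b(−/−) and Bcrp1(−/−) mice (28.3–39.7 g) were isoflurane-anaesthetised with jugular cannulas. They got 3.6–3.8 MBq radiotracer and 60 min dynamic PET in groups of 4–6, mostly on HRRT. One tracer's Mdr1a/b(−/−) vs WT study used nanoPET/CT and PET/MR. Ellipsoid ROIs gave brain TACs (SUV) and left-ventricle blood curves. Brain-to-blood AUC ratios were calculated from the AUCs.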

[1] = Biodistribution in selected organs; format: in vivo; settings: Wistar rats, 5, 15, 60 min after injection
In short: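 Male Wistar rats (218–244 g) got 50 ± 2 MBq radiotracer i.v. by tail vein under isoflurane (2% in O2). They stayed conscious until sacrifice, except the 5 min group. Rats were killed under isoflurane at 5, 15 or 60 min (n = 3). Heart-puncture blood, heart, lungs, liver, kidneys, bone, cerebral cortex, cerebellum and remaining brain were weighed and gamma-counted. Results were expressed as %ID/g.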

[2] = Metabolite analysis in plasma and brain tissue after tracer injection; format: in vivo; settings: Wistar rats, mean ± SD; for parent tracer, brain: brain tissue
In short: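 Male Wistar rats (230–291 g) got radiotracer (28 ± 4 or 43 ± 24 MBq, depending on tracer) by tail vein under isoflurane and stayed conscious until sacrifice at 5, 15 or 60 min (n = 3). Heparinised plasma was run on a tC18 cartridge: the water wash was the polar metabolite fraction and the methanol eluate the nonpolar parent fraction, analysed by HPLC. Half-brains were homogenised in cold H2O/MeCN (1:1), centrifuged, and supernatants run on HPLC.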

BCRP = assay: PET imaging in Bcrp1; format: in vivo; settings: Bcrp1(-/-) mice, PET image-derived brain and blood curves
In short: as §1

P-gp [3] = assay: PET imaging in Mdr1a/b; format: in vivo, mice; settings: for brain-to-blood AUC ratios: PET image-derived brain and blood curves
In short: as §1

P-gp [4] = assay: P-gp blocking study with tariquidar, PET whole brain uptake; format: in vivo; settings: Wistar rats; for increase in brain uptake after tariquidar vs baseline scans: tariquidar 15 mg/kg i.v. 30 min before tracer, PET whole brain

## COc1ccc(CCN(CC[18F])CCC[C@](C#N)(c2ccc(OC)c(OC)c2)C(C)C)cc1OC [[^18F]1, (R)-5-((3,4-Dimethoxyphenethyl)(2-[^18F]fluoroethyl)amino)-2-(3,4-dimethoxyphenyl)-2-isopropylpentanenitrile]
PET imaging in wild-type
  brain-to-blood AUC ratios: 0.52 ± 0.05
[1]
  bone uptake (defluorination): bone uptake was low and did not increase over time
  brain uptake: low brain uptake
[2]; 15 min after injection
  parent tracer, brain: 14 ± 2 Percentage of total radioactivity
  parent tracer, plasma: 19 ± 2 Percentage of total radioactivity
[2]; 60 min after injection
  parent tracer, plasma: 3 ± 1 Percentage of total radioactivity
BCRP
  brain-to-blood AUC ratios: 0.88 ± 0.06
P-gp [3]; Mdr1a/b(-/-) mice
  brain-to-blood AUC ratios: 0.98 ± 0.07
P-gp [3]; during the first 10 min, PET whole brain
  higher brain uptake in Mdr1a/b(-/-) mice compared with wild-type mice: 1.4 fold
P-gp [4]; PET whole brain time-activity curve, tariquidar blocking study
  time of highest brain uptake: 5 min
P-gp [4]
  increase in brain uptake after tariquidar vs baseline scans: 3.6 fold

## COc1ccc([C@@](C#N)(CCCNCCc2ccc(OCC[18F])c(OC)c2)C(C)C)cc1OC [[^18F]2, (R)-2-(3,4-Dimethoxyphenyl)-5-((4-(2-[^18F]fluoroethoxy)-3-methoxyphenethyl)amino)-2-isopropylpentanenitrile]
PET imaging in wild-type
  brain-to-blood AUC ratios: 0.18 ± 0.04
[1]
  bone uptake (defluorination): low bone uptake
[2]; 5 min after injection
  parent tracer, brain: 26 ± 6 Percentage of total radioactivity
  parent tracer, plasma: 20 ± 3 Percentage of total radioactivity
[2]; 15 min after injection
  parent tracer, brain: 17 ± 7 Percentage of total radioactivity
  parent tracer, plasma: 8 ± 3 Percentage of total radioactivity
[2]; 60 min after injection
  parent tracer, brain: 6 ± 1 Percentage of total radioactivity
  parent tracer, plasma: 4 ± 1 Percentage of total radioactivity
BCRP
  brain-to-blood AUC ratios: 0.20 ± 0.02
P-gp [3]; Mdr1a/b(-/-) mice
  brain-to-blood AUC ratios: 0.75 ± 0.14
P-gp [3]; Mdr1a/b(-/-) mice, at the end of the scan (60 min)
  SUV plateau of brain uptake: about 0.9 SUV
P-gp [3]; maximum level over 60 min scan, PET whole brain
  higher brain uptake in Mdr1a/b(-/-) mice than in wild-type mice: ≤ 6.4 fold
P-gp [4]
  increase in brain uptake after tariquidar vs baseline scans: 2.4 fold
